Laboratory results as given in article PMC9638899 (Nucleic Acids Research, 2022).
Where “and” joins values, the source holds several entries; their conditions need not be identical. Identical values can stand only once.

Assays:
SisCsx1 [1] = assay: Binding of cA4 to SisCsx1; design: species or system Sulfolobus islandicus; conditions: SisCsx1 versus Sis0455
Sis0455 [2] = assay: cA4 cleavage activity assay and time course, LC ESI-MS, Sis0455; type: biochemical, Sulfolobus islandicus; conditions: time course, 40 μM cA4, 2 μM enzyme, 70°C
Sis0455 N138G [3] = assay: cA4 cleavage activity assay, LC ESI-MS, Sis0455 N138G; type: biochemical, Sulfolobus islandicus; conditions: 40 μM cA4, 2 μM enzyme, 70°C, one hour
Outline: (§1)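 Each 50 μl reaction held 40 μM cA4 and 2 μM His-tagged Sis0455 variant (E. coli-expressed) in 20 mM Tris pH 8.0, 100 mM NaCl, 1 mM EDTA, for 1 h at 70°C. A no-enzyme control was included. Reactions were stopped at 4°C, phenol-extracted, dried and taken up in 8.6 mM TEA pH 8.3. Products were separated on C18 reverse-phase UPLC (TEA/acetonitrile gradient, 30°C) and read by negative-ion ESI-MS. Runs were at least duplicates.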

Sis0455-K106G [4] = assay: ITC binding of cA4 to Sis0455-K106G; design: species or system Sulfolobus islandicus; conditions: 25°C, K106G mutant
Outline: (§2)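 His-tagged Sis0455 mutants (site-directed) were expressed in E. coli BL21 pRARE and purified. Protein and cA4 were dialysed into 50 mM HEPES pH 8.0, 300 mM KCl. cA4 (~50 or 100 μM, syringe) was titrated into protein (~5 or 10 μM) at 25°C: one 0.4 μl injection, then 19 × 2 μl, 150 s apart, 750 rpm. cA4-into-buffer controls were run. Normalised heats were fitted to a single-site model.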

Sis0455-K106G [5] = assay: cA4 cleavage activity assay, LC ESI-MS, Sis0455-K106G; type: biochemical, Sulfolobus islandicus; conditions: 40 μM cA4, 2 μM enzyme, 70°C, one hour
Outline: as §1

Sis0455 E17G/T37G = assay: ITC binding of cA4 to Sis0455 E17G/T37G; design: species or system Sulfolobus islandicus; conditions: 25°C, E17G/T37G mutant
Outline: as §2

Sis0455 T10G [6] = assay: cA4 cleavage activity assay, LC ESI-MS, Sis0455 T10 glycine substitution; type: biochemical, Sulfolobus islandicus; conditions: 40 μM cA4, 2 μM enzyme, 70°C, one hour, T10 substituted by glycine
Outline: as §1

Sis0455-E41G/R134G = assay: cA4 cleavage activity assay, LC ESI-MS, Sis0455-E41G/R134G; type: biochemical, Sulfolobus islandicus; conditions: 40 μM cA4, 2 μM enzyme, 70°C, one hour
Outline: as §1

Sis0811 [7] = assay: Binding of cA4 to Sis0811; design: species or system Sulfolobus islandicus; conditions: Sis0811 versus SisCsx1
Sis0455 N138G [8] = assay: ITC binding of cA4 to Sis0455 N138G; design: species or system Sulfolobus islandicus; conditions: 25°C, N138G mutant
Outline: as §2

Sis0455 Q130G/Y133G [9] = assay: cA4 cleavage activity assay, LC ESI-MS, Sis0455 Q130G/Y133G; type: biochemical, Sulfolobus islandicus; conditions: 40 μM cA4, 2 μM enzyme, 70°C, one hour
Outline: as §1

Sis0455-R105G [10] = assay: cA4 cleavage activity assay, LC ESI-MS, Sis0455-R105G; type: biochemical, Sulfolobus islandicus; conditions: 40 μM cA4, 2 μM enzyme, 70°C, one hour
Outline: as §1

Sis0455-R105G [11] = assay: ITC binding of cA4 to Sis0455-R105G; design: species or system Sulfolobus islandicus; conditions: 25°C, R105G mutant
Outline: as §2

Sis0811 [12] = assay: cA4 cleavage time course, LC ESI-MS, Sis0811; type: biochemical, Sulfolobus islandicus; conditions: 70°C
Sis0455 E41G/R134G = assay: ITC binding of cA4 to Sis0455 E41G/R134G; design: species or system Sulfolobus islandicus; conditions: 25°C, E41G/R134G mutant
Outline: as §2

Sis0455 T10G [13] = assay: ITC binding of cA4 to Sis0455 T10G; design: species or system Sulfolobus islandicus; conditions: 25°C, T10G mutant
Outline: as §2

Sis0455 Q130G/Y133G [14] = assay: ITC binding of cA4 to Sis0455 Q130G/Y133G; design: species or system Sulfolobus islandicus; conditions: 25°C, Q130G/Y133G mutant
Outline: as §2

Sis0455-S11G = assay: ITC binding of cA4 to Sis0455-S11G; design: species or system Sulfolobus islandicus
[15] = system: Sis0455 E17/E37 glycine substitution; assay: cA4 cleavage activity assay, LC ESI-MS, Sis0455 E17/E37 glycine substitution; type: biochemical, Sulfolobus islandicus; conditions: 40 μM cA4, 2 μM enzyme, 70°C, one hour, E17/E37 substituted by glycine
Outline: as §1

Sso2081 = Sso2081 versus Sso1393; cited from earlier work
SisCsx1 [16] = conditions: cited from earlier work
Sis0455 D75G = assay: ITC binding of cA4 to Sis0455 D75G; design: species or system Sulfolobus islandicus; conditions: 25°C, D75G mutant
Outline: as §2

Sis0455 [17] = assay: ITC binding of cA4 to Sis0455 wild type; design: species or system Sulfolobus islandicus

affinity for cA4 lower than Sis0455 (SisCsx1 [1]): 10 fold | Kd (Sis0455-K106G [4]): 4.1 µM | Kd (Sis0455 E17G/T37G): 0.0035 µM | affinity higher than that of SisCsx1 (Sis0811 [7]): 2 fold | Kd (Sis0455 N138G [8]): 0.0105 µM | cA4 binding (Sis0455-R105G [11]): abolished cA4 binding | Kd (Sis0455 E41G/R134G): 0.0019 µM | Kd (Sis0455 T10G [13]): 0.0353 µM | Kd (Sis0455 Q130G/Y133G [14]): 2.6 µM | Kd (Sis0455-S11G; ITC, 25°C, S11G variant): 0.0195 µM | decrease in the binding affinity (Sis0455-S11G; S11G variant versus wild type Sis0455): ~10 fold | cA4 binding (Sis0455 D75G): abolished cA4 binding | Kd (Sis0455 [17]; ITC, 25°C, wild type Sis0455): 0.0022 µM and 0.002 µM | higher affinity for cA4 of Sis0455 than Sis0811 (Sis0455 [17]; Sis0455 versus Sis0811 (ref 37)): 5 fold
Substance: Cyclic tetraadenylate [cA4]
time to fully degrade cA4 producing 100% P1 product (Sis0455 [2]): 50 min | cA4 cleavage activity (Sis0455 N138G [3]): did not affect catalysis | cA4 cleavage activity (Sis0455-K106G [5]): abolished the cleavage activity | cA4 cleavage activity (Sis0455 T10G [6]): did not affect catalysis | cA4 cleavage activity (Sis0455-E41G/R134G): showed cA4 as major specie | cA4 cleavage activity (Sis0455 Q130G/Y133G [9]): did not affect catalysis | cA4 cleavage activity (Sis0455-R105G [10]): abrogated the nuclease activity | time to cleave the second phosphodiester bond converting all the linear product in the P1 dinucleotide (Sis0811 [12]; Sis0811): 30 min | time to fully degrade cA4 producing 100% P1 product (Sis0811 [12]; Sis0811): 50 min | time to convert almost 100% of the cyclic molecule in the P3 linear product (Sis0811 [12]; Sis0811, first phosphodiester): 20 min | cA4 cleavage activity [15]: did not affect catalysis | cA4 processing faster than Sso1393 (Sso2081): 10 fold | Kd (SisCsx1 [16]): 0.02 µM
